Source: paper PMC4026406 (Drug Design, Development and Therapy, 2014)
In brackets after ≈: the same amount, converted by molar mass.

Assays:
[1] = test system: Escherichia coli IFO 3301; assay: Agar disc diffusion, growth inhibition zone; format: cell-based; conditions: IFO3301, 24 h, read-out: Diameter of growth inhibition zone EC
In short: (§1)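 Filter paper discs (8 mm) were loaded with test compound in DMSO at 200 μg/disc, with gentamicin, ampicillin trihydrate and clotrimazole discs at 100 μg/disc. Discs were placed on Müller–Hinton agar plates previously inoculated with IFO strains and incubated at 37°C. Inhibition zone diameters were read after 24 h for bacteria and 48 h for C. albicans.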

normal albino mice = assay: Oral acute toxicity; format: in vivo; conditions: oral, mice; for LD16 / LD84: mortality at 24 hours
In short: (§2)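 Albino mice of either sex were dosed in six groups of six. Test compound was given by oral intubation as fresh suspensions (1–12%) in 0.5% aqueous CMC at 250, 500, 750, 1,000, 1,250 and 1,500 mg/kg. Mortality was recorded at 24 h, and LD16, LD50 and LD84 were calculated.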

Oral acute toxicity = format: in vivo, mice; conditions: both, albino, mouse, in vivo, po
In short: as §2

[2] = test system: Staphylococcus aureus IFO 3060; assay: Determination of MIC; format: cell-based; conditions: IFO3060, 24 h, read-out: MIC SA
In short: (§3)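 Broth two-fold dilution against IFO strains. Test compound and reference agents were dissolved in DMSO at 128 μg/mL and diluted two-fold from 128 to 0.5 μg/mL. Wells were inoculated with organism suspensions at 10^6 CFU/mL and incubated at 36°C for 24 h.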

[3] = test system: carrageenan-induced paw edema; assay: Carrageenan-induced paw edema method in rats; format: in vivo, Sprague Dawley rats; conditions: for anti-inflammatory potency ratio relative to indomethacin: 40 mg/kg versus indomethacin
In short: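 Male Sprague Dawley rats (140–190 g, 20–23°C, 2-day acclimatisation) were used in groups of five. Test compound (20 or 40 mg/kg) or indomethacin (5 mg/kg) was given i.p. in 1 mL 0.5% aqueous CMC. One hour later, 0.1 mL 1% carrageenan in saline went into the right hind paw, with saline in the left. Paw volume was measured by water plethysmometer at 4 h. Protection was calculated versus vehicle control and reported as mean ± SEM, Student's t-test.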

[4] = test system: Candida albicans IFO 0583; assay: Agar disc diffusion, growth inhibition zone; format: cell-based; conditions: for inhibitory activity against C. albicans (in words): 200 μg/disc, compared with clotrimazole
In short: as §1

[5] = test system: Bacillus subtilis IFO 3007; assay: Determination of MIC; format: cell-based; conditions: IFO3007, 24 h, read-out: MIC BS
In short: as §3

[6] = test system: Candida albicans IFO 0583; assay: Determination of MIC; format: cell-based; conditions: IFO0583, read-out: MIC CA
In short: as §3

[7] = test system: Pseudomonas aeruginosa IFO 3448; assay: Determination of MIC; format: cell-based; conditions: IFO3448, 24 h, read-out: MIC PA
In short: as §3

[8] = test system: Micrococcus luteus IFO 3232; assay: Determination of MIC; format: cell-based; conditions: IFO3232, 24 h, read-out: MIC ML
In short: as §3

[9] = test system: Escherichia coli IFO 3301; assay: Determination of MIC; format: cell-based; conditions: IFO3301, 24 h, read-out: MIC EC
In short: as §3

[10] = Candida albicans, IFO0583, 48 h, read-out: Diameter of growth inhibition zone CA

O=C(O)CSc1nnc(C23CC4CC(CC(C4)C2)C3)n1-c1ccccc1 [Compound 14, 2-[5-(1-Adamantyl)-4-phenyl-1,2,4-triazol-3-ylsulfanyl]acetic acid]
zone of inhibition at 200 µg/disc [1]: < 10 mm | LD50 as percent of that of indomethacin (normal albino mice): 9.03% | LD16 (normal albino mice): 295 mg/kg | LD84 (normal albino mice): 1,338 mg/kg | LD50 at 24 h (Oral acute toxicity): 554 mg/kg | MIC [2]: 8 µg/mL (≈ 21.7 µM) | anti-inflammatory potency ratio relative to indomethacin [3]: about 15% | inhibitory activity against C. albicans (in words) [4]: marginal activity | zone of inhibition at 200 µg/disc [4, 10]: 12 mm

CN(C)CCSc1nnc(C23CC4CC(CC(C4)C2)C3)n1C [Compound 9a, 2-{[5-(Adamantan-1-yl)-4-methyl-4H-1,2,4-triazol-3-yl]sulfanyl}-N,N-dimethyl-ethanamine]
zone of inhibition at 200 µg/disc [1]: < 10 mm | zone of inhibition at 200 µg/disc [4, 10]: < 10 mm

CCOC(=O)N1CCN(Cn2nc(C34CC5CC(CC(C5)C3)C4)n(-c3ccccc3)c2=S)CC1 [Compound 6b, Ethyl 4-{[3-(adamantan-1-yl)-4-phenyl-5-sulfanylidene-4,5-dihydro-1H-1,2,4-triazol-1-yl]methyl}piperazine-1-carboxylate]
MIC [5]: 16 µg/mL (≈ 33.2 µM) | zone of inhibition at 200 µg/disc [1]: < 10 mm | zone of inhibition at 200 µg/disc [4, 10]: < 10 mm

COCCSc1nnc(C23CC4CC(CC(C4)C2)C3)n1-c1ccccc1 [Compound 11, 5-(1-Adamantyl)-3-[(2-methoxyethyl)sulfanyl]-4-phenyl-1,2,4-triazole]
zone of inhibition at 200 µg/disc [1]: < 10 mm | reduction in edema at both dose levels ([3]; 20 and 40 mg/kg intraperitoneal, rats): did not show any significant anti-inflammatory activity | zone of inhibition at 200 µg/disc [4, 10]: < 10 mm

Clc1ccccc1C(c1ccccc1)(c1ccccc1)n1ccnc1 [Clotrimazole, clotrimazole, reference compound]
MIC [6]: 2 µg/mL (≈ 5.8 µM) | zone of inhibition at 100 µg/disc [4, 10]: 21 mm

CNC(C)C1CCC(N)C(OC2C(N)CC(N)C(OC3OCC(C)(O)C(NC)C3O)C2O)O1 (centres unmarked) [Gentamicin, gentamicin, reference compound]
MIC [5]: 2 µg/mL (≈ 4.19 µM) | zone of inhibition at 100 µg/disc [1]: 20 mm | MIC [7]: 1 µg/mL (≈ 2.09 µM) | MIC [8]: 2 µg/mL (≈ 4.19 µM) | MIC [9]: 0.5 µg/mL (≈ 1.05 µM) | MIC [2]: 2 µg/mL (≈ 4.19 µM)

CCOC(=O)CSc1nnc(C23CC4CC(CC(C4)C2)C3)n1-c1ccccc1 [Compound 13, Ethyl 2-[5-(1-adamantyl)-4-phenyl-1,2,4-triazol-3-ylsulfanyl]acetate]
MIC [5]: 16 µg/mL (≈ 40.2 µM) | zone of inhibition at 200 µg/disc [1]: < 10 mm | LD50 as percent of that of indomethacin (normal albino mice): 5.41% | LD16 (normal albino mice): 499 mg/kg | LD84 (normal albino mice): 1,435 mg/kg | LD50 at 24 h (Oral acute toxicity): 924 mg/kg | MIC [2]: 4 µg/mL (≈ 10.1 µM) | anti-inflammatory potency ratio relative to indomethacin [3]: about 15% | inhibitory activity against C. albicans (in words) [4]: marginal activity | zone of inhibition at 200 µg/disc [4, 10]: 12 mm

CC1(C)S[C@@H]2[C@H](NC(=O)[C@H](N)c3ccccc3)C(=O)N2[C@H]1C(=O)O [Ampicillin, ampicillin, reference compound]
MIC [5]: 0.5 µg/mL (≈ 1.43 µM) | zone of inhibition at 100 µg/disc [1]: 17 mm | MIC [7]: 2 µg/mL (≈ 5.72 µM) | MIC [8]: 2 µg/mL (≈ 5.72 µM) | MIC [9]: 2 µg/mL (≈ 5.72 µM) | MIC [2]: 2 µg/mL (≈ 5.72 µM)
